The text below walks through data of ChEMBL document CHEMBL2375307, “Synthesis and identification of β-aryloxyquinoline based diversely fluorine substituted N-aryl quinolone derivatives as a new class of antimicrobial, antituberculosis and antioxidant agents” (Eur J Med Chem, 2013).

One assay has as its system Candida albicans. The assay is described as follows: Antifungal activity against Candida albicans MTCC 227 assessed as growth inhibition after overnight incubation by NCCLS broth microdilution method. Type of assay: functional. In outline: (§1)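 Broth microdilution per NCCLS in Mueller Hinton broth, compounds diluted in DMSO. Primary screen at 500, 250 and 200 µg/mL; actives retested at 100, 62.5, 50, 25 and 12.5 µg/mL. Tubes incubated overnight at 37 °C. […] Non-growing tubes subcultured overnight at 37 °C to judge bacteriostatic versus bactericidal action.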
(Broth dilution looks for growth in wells or tubes with falling amounts of substance.)

The subject of a further assay is Escherichia coli. The assay is described as follows: Antibacterial activity against Escherichia coli MTCC 443 assessed as growth inhibition after overnight incubation by NCCLS broth microdilution method. Type of assay: functional. In a few lines: as §1
Assay [1] concerns Mycobacterium tuberculosis. The assay is described as follows: Antitubercular activity against Mycobacterium tuberculosis H37Rv assessed as growth inhibition at 250 ug/mL after 12 to 28 days by Lowenstein-Jensen method relative to control. It counts as functional. The conditions noted are these: read-out: GI. In a few lines: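 Modified Lowenstein-Jensen method. Compound at 250 in DMSO added to liquid L-J medium, then sterilized by inspissation and incubated 24 h at 37 °C. Streaked with H37Rv harvested in 0.85% saline (5 × 10⁴ bacilli/tube) and incubated at 37 °C. Colonies read at 12, 22 and 28 days versus drug-free control; no colonies or <20 colonies scored as inhibition.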

Assay [2] in a line: Antioxidant activity of the compound assessed as ascorbic acid equivalent of ferric tripyridyl triazine reducing activity at 200 ug/mL after 15 mins by FRAP assay. Type of assay: functional. In outline:
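FRAP, modified Benzie and Strain method. Fe(III)-TPTZ reagent made with TPTZ in 40 mM HCl, FeCl3 solution and acetate buffer pH 3.6. 200 µL sample solution mixed with 3 mL reagent and held 15 min at 37 °C. Fe(II)-TPTZ read at 593 nm against an ascorbic acid standard, expressed as ascorbic acid equivalents (mmol/100 g compound).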

The subject of a further assay is Streptococcus pneumoniae. The assay is described as follows: Antibacterial activity against Streptococcus pneumoniae MTCC 1936 assessed as growth inhibition after overnight incubation by NCCLS broth microdilution method. Type of assay: functional. In a few lines: as §1
The next assay deals with Bacillus subtilis. Briefly: Antibacterial activity against Bacillus subtilis MTCC 441 assessed as growth inhibition after overnight incubation by NCCLS broth microdilution method. It counts as functional. In outline:
as §1

The subject of the next assay is Aspergillus fumigatus. Briefly: Antifungal activity against Aspergillus fumigatus MTCC 3008 assessed as growth inhibition after overnight incubation by NCCLS broth microdilution method. Type of assay: functional. In outline: as §1
The subject of the next assay is Vibrio cholerae. Briefly: Antibacterial activity against Vibrio cholerae MTCC 3906 assessed as growth inhibition after overnight incubation by NCCLS broth microdilution method. Type of assay: functional.
Another assay relates to Salmonella typhi. Briefly: Antibacterial activity against Salmonella typhi MTCC 98 assessed as growth inhibition after overnight incubation by NCCLS broth microdilution method. Type of assay: functional, Salmonella enterica subsp. enterica serovar Typhi. The settings on record: Salmonella enterica.
For the next assay, the system named is Clostridium tetani. Briefly: Antibacterial activity against Clostridium tetani MTCC 449 assessed as growth inhibition after overnight incubation by NCCLS broth microdilution method. It counts as functional.

Converted amounts (≈) assume the structure as drawn.

What is called MIC is the smallest concentration in the dilution series that meets the test's criterion for growth inhibition. Consider `COc1ccc2nc(Oc3ccc(C#N)cc3)c(C3C(C#N)=C(N)N(c4cccc(C(F)(F)F)c4)C4=C3C(=O)CCC4)cc2c1` (stereo unspecified), for which the MIC in the assay with Candida albicans worked out at 500 µg/mL (≈ 823 µM); in the assay on Escherichia coli it was 200 µg/mL (≈ 329 µM); with Streptococcus pneumoniae, 125 µg/mL (≈ 206 µM); in the assay on Bacillus subtilis it was 200 µg/mL (≈ 329 µM); with Aspergillus fumigatus it was 1000 µg/mL (≈ 1650 µM); in the assay on Vibrio cholerae it was 100 µg/mL (≈ 165 µM). The MIC in the assay with Salmonella typhi is 125 µg/mL (≈ 206 µM); in the assay on Clostridium tetani, 500 µg/mL (≈ 823 µM). Further, the inhibition of growth at 250 µg/mL in assay [1] was determined as 23%. For the same compound, the Activity in assay [2] stood at 260 equiv.

Take `Cc1ccc2nc(Oc3ccc(C#N)cc3)c(C3C(C#N)=C(N)N(c4ccc(F)c(F)c4)C4=C3C(=O)CC(C)(C)C4)cc2c1` (stereo unspecified): the MIC with Candida albicans was more than 1000 µg/mL; in the assay on Escherichia coli, 200 µg/mL (≈ 340 µM); in the assay with Streptococcus pneumoniae, 200 µg/mL (≈ 340 µM); in the assay on Bacillus subtilis, 250 µg/mL (≈ 425 µM); in the assay with Aspergillus fumigatus it was 1000 µg/mL (≈ 1700 µM); with Vibrio cholerae, 250 µg/mL (≈ 425 µM). The MIC with Salmonella typhi and in the assay on Clostridium tetani was 250 µg/mL (≈ 425 µM) each time. Further, the inhibition of growth at 250 µg/mL in assay [1] came out at 32%. Moreover, the Activity in assay [2] came out at 122 equiv.

Turning to `N#Cc1ccc(Oc2nc3ccccc3cc2C=O)cc1`, the MIC stood at 1000 µg/mL (≈ 3650 µM) in the assay with Candida albicans; 100 µg/mL (≈ 365 µM) with Escherichia coli; 250 µg/mL (≈ 911 µM) with Streptococcus pneumoniae; 200 µg/mL (≈ 729 µM) in the assay on Bacillus subtilis; 500 µg/mL (≈ 1820 µM) in the assay with Aspergillus fumigatus; 250 µg/mL (≈ 911 µM) in the assay on Vibrio cholerae. The MIC in the assay on Salmonella typhi was determined as 100 µg/mL (≈ 365 µM); with Clostridium tetani, 250 µg/mL (≈ 911 µM). For the same compound, the inhibition of growth at 250 µg/mL in assay [1] amounted to 42%. Also, the Activity in assay [2] amounted to 19.2 equiv.

With `Cc1ccc2nc(Oc3ccc(C#N)cc3)c(C3C(C#N)=C(N)N(c4ccc(F)c(F)c4)C4=C3C(=O)CCC4)cc2c1` (stereo unspecified), the MIC came out at 250 µg/mL (≈ 447 µM) in the assay on Candida albicans; 200 µg/mL (≈ 357 µM) in the assay with Escherichia coli; 250 µg/mL (≈ 447 µM) in the assay on Streptococcus pneumoniae; 200 µg/mL (≈ 357 µM) in the assay on Bacillus subtilis; 500 µg/mL (≈ 894 µM) in the assay on Aspergillus fumigatus; 200 µg/mL (≈ 357 µM) in the assay with Vibrio cholerae. In addition, the MIC worked out at 250 µg/mL (≈ 447 µM) in the assay on Salmonella typhi and 100 µg/mL (≈ 179 µM) in the assay on Clostridium tetani. Also, the inhibition of growth at 250 µg/mL in [1] was found to be 27%. Besides, in assay [2], the Activity was 243 equiv.

Regarding `CC1(C)S[C@@H]2[C@H](NC(=O)[C@H](N)c3ccccc3)C(=O)N2[C@H]1C(=O)O` [AMPICILLIN], the MIC in the assay with Escherichia coli was 100 µg/mL (≈ 286 µM); in the assay with Streptococcus pneumoniae, 100 µg/mL (≈ 286 µM); in the assay on Bacillus subtilis, 250 µg/mL (≈ 715 µM); with Vibrio cholerae it was 100 µg/mL (≈ 286 µM); in the assay with Salmonella typhi, 100 µg/mL (≈ 286 µM); with Clostridium tetani it was 250 µg/mL (≈ 715 µM).

For the compound `CC1(C)CC(=O)C2=C(C1)N(c1cccc(C(F)(F)F)c1)C(N)=C(C#N)C2c1cc2ccccc2nc1Oc1ccc(C#N)cc1` (stereo unspecified), the MIC worked out at 1000 µg/mL (≈ 1650 µM) in the assay with Candida albicans; 250 µg/mL (≈ 413 µM) in the assay on Escherichia coli; 200 µg/mL (≈ 330 µM) in the assay with Streptococcus pneumoniae; 250 µg/mL (≈ 413 µM) in the assay with Bacillus subtilis; 1000 µg/mL (≈ 1650 µM) in the assay on Aspergillus fumigatus; 200 µg/mL (≈ 330 µM) in the assay on Vibrio cholerae. For the same compound, the MIC in the assay on Salmonella typhi and with Clostridium tetani was 200 µg/mL (≈ 330 µM) each time. Moreover, the inhibition of growth at 250 µg/mL in assay [1] was 45%. Moreover, in assay [2], the Activity came out at 20.2 equiv.

For `O=C(N[C@H](CO)[C@H](O)c1ccc([N+](=O)[O-])cc1)C(Cl)Cl` [CHLORAMPHENICOL], the MIC in the assay with Escherichia coli, in the assay with Streptococcus pneumoniae, in the assay on Bacillus subtilis, in the assay on Vibrio cholerae, in the assay on Salmonella typhi and in the assay with Clostridium tetani was 50 µg/mL (≈ 155 µM) each time.

In the case of `O=C(O)c1cn(C2CC2)c2cc(N3CCNCC3)c(F)cc2c1=O` [CIPROFLOXACIN], the MIC was 25 µg/mL (≈ 75.4 µM) in the assay on Escherichia coli, 50 µg/mL (≈ 151 µM) with Streptococcus pneumoniae, 25 µg/mL (≈ 75.4 µM) in the assay on Vibrio cholerae and 25 µg/mL (≈ 75.4 µM) in the assay on Salmonella typhi.

As for `COC1=CC(=O)C[C@@H](C)[C@]12Oc1c(Cl)c(OC)cc(OC)c1C2=O` [GRISEOFULVIN], the MIC with Candida albicans was found to be 500 µg/mL (≈ 1420 µM); in the assay on Aspergillus fumigatus it was 100 µg/mL (≈ 283 µM).

Consider `CCn1cc(C(=O)O)c(=O)c2cc(F)c(N3CCNCC3)cc21` [NORFLOXACIN], for which the MIC stood at 10 µg/mL (≈ 31.3 µM) in the assay on Escherichia coli; 10 µg/mL (≈ 31.3 µM) in the assay with Streptococcus pneumoniae; 100 µg/mL (≈ 313 µM) in the assay on Bacillus subtilis; 10 µg/mL (≈ 31.3 µM) in the assay with Vibrio cholerae; 10 µg/mL (≈ 31.3 µM) in the assay on Salmonella typhi; 50 µg/mL (≈ 157 µM) in the assay on Clostridium tetani.

On to NYSTATIN, for which the MIC in the assay with Candida albicans and in the assay with Aspergillus fumigatus was 100 µg/mL in each case.
